ChEMBL document CHEMBL3227981, “Studies on biologically active nucleosides and nucleotides. 5. Synthesis and antitumor activity of some 2,2'-anhydro-1-(3',5'-di-O-acyl-beta-D-arabinofuranosyl)cytosine salts and 2,2'-anhydro-1-(3'-O-acyl-beta-D-arabinofuranoxyl)cytosine 5'-phosphates” (J Med Chem, 1979)

What was measured:
[1] = test system: L1210; assay: Antitumor activity against mouse L1210 cells allografted in BDF1 mouse assessed as increase of host life span at 25 mg/kg, ip qd for 5 days; assay type: functional; settings: route intraperitoneal
How it was run: (§1)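 BDF1 mice were given 1×10^5 L1210 cells ip. Compound was dissolved or suspended in 0.9% NaCl with 0.1% HCO-60 and given ip daily for 5 days, starting 24 h after inoculation. Groups had 6–10 mice. ILS = (T/C − 1) × 100, from mean survival time of treated versus control mice, observed over 60 days.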

[2] = test system: L1210; assay: Antitumor activity against mouse L1210 cells allografted in BDF1 mouse assessed as increase of host life span at 100 mg/kg, ip qd for 5 days; assay type: functional; settings: route intraperitoneal; how it was run: as §1
[3] = test system: L1210; assay: Antitumor activity against mouse L1210 cells allografted in BDF1 mouse assessed as increase of host life span at 100 mg/kg, po qd for 5 days; assay type: functional
How it was run: (§2)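 L1210 cells (1×10^5) were implanted ip in BDF1 mice. Oral dosing began 24 h later and ran once daily for 5 days, with compound in 0.9% saline containing 0.1% HCO-60 as solution or suspension. Six to ten mice per group. Percent ILS was (T/C − 1) × 100 on mean survival time, with a 30-day observation period.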

[4] = Toxicity in ip dosed ICR mouse up to 3 weeks; assay type: organism-based; settings: in vivo
How it was run: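 Maximum tolerated dose was set from a single ip injection into three female ICR mice weighing 20–21 g, followed by 3 weeks of observation.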

[5] = test system: L1210; assay: Antitumor activity against mouse L1210 cells allografted in BDF1 mouse assessed as increase of host life span at 6.25 mg/kg, ip qd for 5 days; assay type: functional; settings: route intraperitoneal; how it was run: as §1
[6] = test system: L1210; assay: Antitumor activity against mouse L1210 cells allografted in BDF1 mouse assessed as increase of host life span at 200 mg/kg, po qd for 5 days; assay type: functional; how it was run: as §2

## CCOC(=O)CCC(=O)OC[C@H]1O[C@@H]2[C@H](Oc3nc(=N)ccn32)[C@@H]1OC(=O)CCC(=O)OCC.Cl
[1]
  Activity: 12.4%
[2]
  Activity: 35.4%
[3]
  Activity: 21.6%
[4]
  MTD at 504 h: > 1000 mg/kg

## CCCCCCCCCCCOC(=O)CCC(=O)OC[C@H]1O[C@@H]2[C@H](Oc3nc(=N)ccn32)[C@@H]1OC(=O)CCC(=O)OCCCCCCCCCCC.Cl
[5]
  Activity: 15.4%
[1]
  Activity: 43.6%
[2]
  Activity: 94.6%
[3]
  Activity: 10.8%
[4]
  MTD at 504 h: 750 mg/kg

## Cl.N=c1ccn2c(n1)O[C@@H]1[C@H](OC(=O)c3ccc(Cl)cc3)[C@@H](COC(=O)c3ccc(Cl)cc3)O[C@H]12
[1]
  Activity: 31.3%
[2]
  Activity: 105.1%
[6]
  Activity: 21.8%
[4]
  MTD at 504 h: 750 mg/kg

## CC(C)(C)C(=O)O[C@H]1[C@H]2Oc3nc(=N)ccn3[C@@H]2O[C@@H]1COC(=O)CCCCCCC(=O)OC[C@H]1O[C@@H]2[C@H](Oc3nc(=N)ccn32)[C@@H]1OC(=O)C(C)(C)C.Cl
[1]
  Activity: 25%
[6]
  Activity: 41%
[4]
  MTD at 504 h: < 300 mg/kg

## CCCCCCCCOc1ccc(C(=O)OC[C@H]2O[C@@H]3[C@H](Oc4nc(=N)ccn43)[C@@H]2OC(=O)c2ccc(OCCCCCCCC)cc2)cc1.Cl
[2]
  Activity: 12.8%
[4]
  MTD at 504 h: 300 mg/kg

## Cl.N=c1ccn2c(n1)O[C@@H]1[C@H](OC(=O)c3ccccc3Cl)[C@@H](COC(=O)c3ccccc3Cl)O[C@H]12
[1]
  Activity: 25.6%
[6]
  Activity: 28.2%
[4]
  MTD at 504 h: < 300 mg/kg

## F[B-](F)(F)F.[NH2+]=c1ccn2c(n1)O[C@@H]1[C@H](OC(=O)CCCCCCCCCCN3C(=O)c4ccccc4C3=O)[C@@H](COC(=O)CCCCCCCCCCN3C(=O)c4ccccc4C3=O)O[C@H]12
[5]
  Activity: 23.1%
[1]
  Activity: 76.9%
[2]
  Activity: >510.3%
[4]
  MTD at 504 h: 500 mg/kg

## Cl.N=c1ccn2c(n1)O[C@@H]1[C@H](OC(=O)CCNC(=O)c3ccccc3)[C@@H](COC(=O)CCNC(=O)c3ccccc3)O[C@H]12
[1]
  Activity: 2.6%
[2]
  Activity: 32.1%

## CCCC(=O)NCCCCCCCCCCC(=O)OC[C@H]1O[C@@H]2[C@H](Oc3nc(=N)ccn32)[C@@H]1OC(=O)CCCCCCCCCCNC(=O)CCC.Cl
[5]
  Activity: 20.5%
[1]
  Activity: 51.3%
[2]
  Activity: 92.3%
[4]
  MTD at 504 h: 500 mg/kg

## F[B-](F)(F)F.[NH2+]=c1ccn2c(n1)O[C@@H]1[C@H](OC(=O)CCCl)[C@@H](COC(=O)CCCl)O[C@H]12
[3]
  Activity: 9%
[6]
  Activity: 38.5%

## CCCCCCCCCCCCCCCC(=O)OC[C@H]1O[C@@H]2[C@H](Oc3nc(=N)ccn32)[C@@H]1OC(=O)CCCCCCCCCCCCCCC.Cl
[5]
  Activity: 59%
[1]
  Activity: 151.3%
[2]
  Activity: >528.2%
[3]
  Activity: 0%
[6]
  Activity: 22.5%
[4]
  MTD at 504 h: 750 mg/kg

## CCCCCCCCCCCCCCCC(=O)O[C@H]1[C@H]2Oc3nc(=N)ccn3[C@@H]2O[C@@H]1COP(=O)(O)O
[5]
  Activity: 27.4%
[1]
  Activity: 116.4%
[2]
  Activity: >441.1%
[6]
  Activity: 43%
[4]
  MTD at 504 h: 500 mg/kg

## Cc1ccc(S(=O)(=O)NCCC(=O)OC[C@H]2O[C@@H]3[C@H](Oc4nc(=[NH2+])ccn43)[C@@H]2OC(=O)CCNS(=O)(=O)c2ccc(C)cc2)cc1.F[B-](F)(F)F
[1]
  Activity: 15%
[2]
  Activity: 47.5%

## CCOCCC(=O)OC[C@H]1O[C@@H]2[C@H](Oc3nc(=N)ccn32)[C@@H]1OC(=O)CCOCC.Cl
[1]
  Activity: 15.4%
[2]
  Activity: 57.5%

## CC(C)(C)c1ccc(C(=O)OC[C@H]2O[C@@H]3[C@H](Oc4nc(=N)ccn43)[C@@H]2OC(=O)c2ccc(C(C)(C)C)cc2)cc1.Cl
[5]
  Activity: 26.7%
[1]
  Activity: 84%
[2]
  Activity: 116.7%
[3]
  Activity: 22.7%
[6]
  Activity: 26.7%
[4]
  MTD at 504 h: 300 mg/kg

## Cl.N=c1ccn2c(n1)O[C@@H]1[C@H](O)[C@@H](CO)O[C@H]12
[1]
  Activity: 42.3%
[2]
  Activity: 76.9%
[3]
  Activity: 32.5%
[6]
  Activity: 69.2%
[4]
  MTD at 504 h: 3000 mg/kg

## CCCCCCCOCCC(=O)OC[C@H]1O[C@@H]2[C@H](Oc3nc(=N)ccn32)[C@@H]1OC(=O)CCOCCCCCCC.Cl
[1]
  Activity: 28.2%
[4]
  MTD at 504 h: 100 mg/kg

## Cc1ccc(C(=O)OC[C@H]2O[C@@H]3[C@H](Oc4nc(=N)ccn43)[C@@H]2OC(=O)c2ccc(C)cc2)cc1.Cl
[1]
  Activity: 37.3%
[2]
  Activity: 81.3%
[3]
  Activity: 14.7%
[6]
  Activity: 30.7%
[4]
  MTD at 504 h: 750 mg/kg

## CCCCCCCC(=O)O[C@H]1[C@H]2Oc3nc(=N)ccn3[C@@H]2O[C@@H]1COP(=O)(O)O
[5]
  Activity: 6.3%
[1]
  Activity: 50.7%
[2]
  Activity: 76%
[6]
  Activity: 50.7%
[4]
  MTD at 504 h: 500 mg/kg

## F[B-](F)(F)F.[NH2+]=c1ccn2c(n1)O[C@@H]1[C@H](OC(=O)CCN3C(=O)c4ccccc4C3=O)[C@@H](COC(=O)CCN3C(=O)c4ccccc4C3=O)O[C@H]12
[1]
  Activity: 2.6%
[2]
  Activity: 39.7%

## CCCCSCCCCCCCCCCC(=O)OC[C@H]1O[C@@H]2[C@H](Oc3nc(=N)ccn32)[C@@H]1OC(=O)CCCCCCCCCCSCCCC.Cl
[5]
  Activity: 26.7%
[1]
  Activity: 164%
[2]
  Activity: >624.3%
[3]
  Activity: 4%
[6]
  Activity: 13.3%
[4]
  MTD at 504 h: 500 mg/kg

## Cl.N=c1ccn2c(n1)O[C@@H]1[C@H](OC(=O)c3cccc(Cl)c3)[C@@H](COC(=O)c3cccc(Cl)c3)O[C@H]12
[1]
  Activity: 28.2%
[6]
  Activity: 38.5%
[4]
  MTD at 504 h: < 300 mg/kg

## CC(=O)O[C@H]1[C@H]2Oc3nc(=N)ccn3[C@@H]2O[C@@H]1COP(=O)(O)O
[1]
  Activity: 30.7%
[2]
  Activity: 57.3%
[3]
  Activity: 13.3%
[6]
  Activity: 46.9%
[4]
  MTD at 504 h: > 1500 mg/kg

## F[B-](F)(F)F.[NH2+]=c1ccn2c(n1)O[C@@H]1[C@H](OC(=O)c3cccc4ccccc34)[C@@H](COC(=O)c3cccc4ccccc34)O[C@H]12
[1]
  Activity: 35.5%
[2]
  Activity: 82.1%
[4]
  MTD at 504 h: 500 mg/kg

## CCCC(=O)OCCCCCCCCCCC(=O)OC[C@H]1O[C@@H]2[C@H](Oc3nc(=N)ccn32)[C@@H]1OC(=O)CCCCCCCCCCOC(=O)CCC.Cl
[5]
  Activity: 5.1%
[1]
  Activity: 66.7%
[2]
  Activity: 86.7%
[3]
  Activity: 13.3%
[6]
  Activity: 33.3%
[4]
  MTD at 504 h: 300 mg/kg

## C=CCCCCCCCCC(=O)OC[C@H]1O[C@@H]2[C@H](Oc3nc(=N)ccn32)[C@@H]1OC(=O)CCCCCCCCC=C.Cl
[5]
  Activity: 17.9%
[1]
  Activity: 51.3%
[2]
  Activity: 97.5%
[4]
  MTD at 504 h: 300 mg/kg

## Cc1ccc(S(=O)(=O)NCCCCCCCCCCC(=O)OC[C@H]2O[C@@H]3[C@H](Oc4nc(=[NH2+])ccn43)[C@@H]2OC(=O)CCCCCCCCCCNS(=O)(=O)c2ccc(C)cc2)cc1.F[B-](F)(F)F
[5]
  Activity: 12.5%
[1]
  Activity: 90%
[2]
  Activity: 140%
[4]
  MTD at 504 h: 500 mg/kg

## CCOC(=O)CCCCCCCCCCCCCCC(=O)OC[C@H]1O[C@@H]2[C@H](Oc3nc(=N)ccn32)[C@@H]1OC(=O)CCCCCCCCCCCCCCC(=O)OCC.Cl
[1]
  Activity: 10.7%
[2]
  Activity: 37.3%
[3]
  Activity: 6.7%

## Cl.N=c1ccn2c(n1)O[C@@H]1[C@H](OC(=O)c3ccc(F)cc3)[C@@H](COC(=O)c3ccc(F)cc3)O[C@H]12
[1]
  Activity: 10%
[2]
  Activity: 47.4%
[6]
  Activity: 38.5%
[4]
  MTD at 504 h: 500 mg/kg

## F[B-](F)(F)F.[NH2+]=c1ccn2c(n1)O[C@@H]1[C@H](OC(=O)CCCCCCCCCCNC(=O)c3ccccc3)[C@@H](COC(=O)CCCCCCCCCCNC(=O)c3ccccc3)O[C@H]12
[5]
  Activity: 38.5%
[1]
  Activity: 100%
[2]
  Activity: >292.3%
[4]
  MTD at 504 h: 500 mg/kg

## CCCCCCCCCCCCOCCC(=O)OC[C@H]1O[C@@H]2[C@H](Oc3nc(=N)ccn32)[C@@H]1OC(=O)CCOCCCCCCCCCCCC.Cl
[5]
  Activity: 30.8%
[1]
  Activity: 118%
[2]
  Activity: >595%
[4]
  MTD at 504 h: 500 mg/kg

## Cl.N=c1ccn2c(n1)O[C@@H]1[C@H](OC(=O)CCCCCCCCCCBr)[C@@H](COC(=O)CCCCCCCCCCBr)O[C@H]12
[5]
  Activity: 12.8%
[1]
  Activity: 61.5%
[2]
  Activity: 145.9%
[4]
  MTD at 504 h: 300 mg/kg

## F[B-](F)(F)F.[NH2+]=c1ccn2c(n1)O[C@@H]1[C@H](OC(=O)CCCCCN3C(=O)c4ccccc4C3=O)[C@@H](COC(=O)CCCCCN3C(=O)c4ccccc4C3=O)O[C@H]12
[1]
  Activity: 23.1%
[2]
  Activity: 60.3%
[4]
  MTD at 504 h: 300 mg/kg

## CCOc1ccc(C(=O)OC[C@H]2O[C@@H]3[C@H](Oc4nc(=N)ccn43)[C@@H]2OC(=O)c2ccc(OCC)cc2)cc1.Cl
[1]
  Activity: 33.3%
[2]
  Activity: 67.5%
[4]
  MTD at 504 h: 500 mg/kg

## Cl.N=c1ccn2c(n1)O[C@@H]1[C@H](OC(=O)/C=C/c3ccco3)[C@@H](COC(=O)/C=C/c3ccco3)O[C@H]12
[1]
  Activity: 20%
[2]
  Activity: 54.7%
[3]
  Activity: 20%
[6]
  Activity: 26.7%
[4]
  MTD at 504 h: 300 mg/kg
